Screens as filed in PubChem BioAssay.
Compounds with a hit are over-represented: about 1.5% of the library has one in this group of screens.
NR2E3 ag-1: NR2E3 agonists in two-hybrid cells, primary screen, cell-based, luminescence, CHO-S, Gal4-NCOR/VP16-NR2E3 | Photoreceptor-specific nuclear receptor (Homo sapiens), Q9Y5X4 | luciferase | inhibition of corepressor binding, % at 3.98 µM | actives 0.35% (n = 360,000);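 active means inhibition above the mean of all tested compounds plus 3 SD, cut at about 70% in these data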;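 further: higher means lower luciferase signal from less NR2E3 corepressor binding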
Target sequence (Q9Y5X4 whole entry, looked up, the tested form may be a part): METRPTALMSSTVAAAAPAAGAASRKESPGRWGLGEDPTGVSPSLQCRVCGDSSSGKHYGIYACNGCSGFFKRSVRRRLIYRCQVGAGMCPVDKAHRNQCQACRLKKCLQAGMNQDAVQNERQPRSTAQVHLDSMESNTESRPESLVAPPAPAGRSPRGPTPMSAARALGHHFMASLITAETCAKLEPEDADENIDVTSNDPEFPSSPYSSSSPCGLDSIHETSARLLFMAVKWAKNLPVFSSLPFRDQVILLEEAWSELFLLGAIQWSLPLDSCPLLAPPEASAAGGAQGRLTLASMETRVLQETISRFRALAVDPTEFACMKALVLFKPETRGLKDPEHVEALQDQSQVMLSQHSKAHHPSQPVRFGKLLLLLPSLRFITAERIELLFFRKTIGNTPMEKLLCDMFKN
NR2E3 ag-2: inhibitors of NR2E3-RetCOR corepressor binding, primary screen, NR2E3 agonist project, biochemical, TR-FRET, GST-NR2E3, biotin-RetCOR | actives 0.12% (n = 320,000) | AID 2300, 2010 | Photoreceptor-specific nuclear receptor (Homo sapiens), Q9Y5X4 | 1536-well | inhibition of corepressor binding, % at 4.78 µM;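 active means percent inhibition above the cutoff of mean plus 3 SD of all tested compounds, set per screening campaign, cut at about 20% in these data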
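System: GST-NR2E3 and biotin-RetCOR proteins; probe or stimulus: 7 nM biotin-RetCOR; doses: compound at 4.8 µM, single dose; schedule: Compound–protein incubation for 5 h at 4 °C; detection: time-resolved FRET; read-out: percent inhibition; controls: biotin wells as high control, 0.6% DMSO wells as low control; format: 1536-well plates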
GalR3 antag: GalR3 antagonists in HEK293 cells, primary screen, cell-based, fluorescence readout. inhibition, % at 3 µM. AID 651719, 2012. HEK293 GalR3-CNG cAMP membrane potential fluorescence; galR3 body fused to GalR1 C-terminus. Galanin receptor type 3 (Homo sapiens), O60755. actives 0.44% (n = 360,000);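 active means inhibition above the screen-wide average plus 3 SD, cut at about 13% in these data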;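 further: forskolin and galanin both at EC90 stimulate the cells; cAMP rise reported by CNG channel membrane potential dye signal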
697 NFkB inh: inhibitors of PMA/ionomycin-induced NF-kB reporter, 697 cells, primary screen, B-cell NF-kB inhibitor project, cell-based, luminescence, uHTS; inhibition, % at 4 µM; AID 435022, 2010; actives 0.33% (n = 330,000); 697 B-cell NF-kB luciferase reporter, 16 h; in the data active means inhibition above about 35%
JMJD2C inh: inhibitors of GASC-1 histone demethylase, primary screen, biochemical, fluorescence, DELFIA europium; Lysine-specific demethylase 4C (Homo sapiens), Q9H3R0; GST-JMJD2C(1-420) H3K9me3 demethylation; inhibition, % at 2.35 µM; actives 0.069% (n = 330,000); AID 2099, 2009;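 active means more than half of a compound's replicate wells show inhibition beyond 50%, single wells judged on their own value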;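 further: signal counts dimethyl H3K9 product captured on neutravidin plate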
Jurkat NFkB inh: inhibitors of induced NF-kB luciferase reporter, primary screen, TCR NF-kB activation inhibitor project, cell-based, luminescence, uHTS. inhibition, % at 4 µM. actives 0.53% (n = 330,000). AID 435003, 2010. Jurkat, PMA/ionomycin-induced NF-kB luciferase reporter; in the data active means inhibition above about 50%
GalR3 antag conf: GalR3 antagonist hit confirmation, cell-based, fluorescence, triplicate | shares compounds with GalR3 antag | HEK293 GalR3 CNG cAMP biosensor, membrane potential fluorescence; galR3 fused to GalR1 carboxy tail; challenged with forskolin and galanin at EC90 | inhibition, % at 3 µM | actives 59% (n = 1,600) | AID 652245, 2013;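 active means inhibition above the primary screen's cutoff, the mean inhibition of all screened compounds plus 3 SD, cut at about 13% in these data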
HEK-CNG parental: nonspecific cAMP agonists in parental HEK-CNG cells, counter-screen for GalR3 antagonist project, cell-based, fluorescence, high throughput | shares compounds with GalR3 antag | HEK293-CNG parental cells, cAMP membrane potential fluorescence; normalised: DMSO wells 0%, forskolin wells 100% | activation, % at 3 µM | actives 10% (n = 1,600) | AID 652268, 2013; in the data active means activation above about 1.3%
Hits are given with their value; – = inactive; · = not tested or not shown.

SMILES	NR2E3 ag-1	NR2E3 ag-2	GalR3 antag	697 NFkB inh	JMJD2C inh	Jurkat NFkB inh	GalR3 antag conf	HEK-CNG parental
Cc1ccc2[nH]c(=O)c(CN(Cc3nnnn3C3CCCC3)C3CCCCC3)cc2c1	–	–	14	–	–	–	–	–
COc1cccc(C2N(c3ccccc3)CCN2c2ccccc2)c1OC	–	–	14	–	–	–	–	–
O=C(CSc1nccc(=O)[nH]1)Nc1cccc(S(=O)(=O)N2CCOCC2)c1	–	–	30.6	–	–	–	–	–
O=C(Nc1ccc2c(c1)OCO2)c1ccccn1	–	–	–	–	–	–	·	·
CN(C)c1ccc(N=Nc2nccs2)cc1	–	·	–	·	·	·	·	·
Cc1nc(NCC2CC2)c2nnn(Cc3ccccc3)c2n1	–	–	18.4	–	–	–	–	–
O=C(c1ccco1)N1CCN(C(c2cccs2)c2nnnn2C2CCCCC2)CC1 (configuration not stated)	–	–	–	–	–	–	·	·
O=c1c(Cl)c(NCC2CCCO2)cnn1C12CC3CC(CC(C3)C1)C2 (configuration not stated)	–	–	15	–	–	–	33	–
COc1ccc(C(=O)C(Sc2nnc(C)c(=O)[nH]2)c2ccc(OC)cc2)cc1 (configuration not stated)	–	–	–	–	–	–	·	·
Cc1cc(C)n(-c2nnc3c4ccccc4n(C)c3n2)n1	–	–	–	–	–	–	·	·
COC(=O)C1CCN(Cc2ccc(OCCCN3CCN(c4ccc([N+](=O)[O-])cc4)CC3)cc2)CC1	–	–	13.4	–	–	–	114.4	3.1
CCNc1nc(CN2CCCCC2)nc2scc(-c3ccccc3)c12	–	–	19	–	–	–	22	5.7
COc1cccc(Cn2nnc(C(=O)Nc3ccc(C)cc3)c2N)c1	–	–	–	–	–	–	·	·
CCCC/C(O)=C1\C(=O)CC(C)(C)CC1=Nc1ccccc1OC	–	–	–	–	–	–	·	·
CC(=O)NCCc1nc(-c2ccc(Cl)cc2)no1	–	–	–	–	–	–	·	·
Cc1ccc(N(CC(=O)NC(C)(C)C)C(=O)CS(=O)CC(=O)Nc2ccc3c(c2)OCO3)cc1 (configuration not stated)	–	–	–	–	–	–	·	·
CCCc1cc(=O)oc2c3c(cc(OCC(=O)NCc4ccncc4)c12)OC(C)(C)CC3	–	–	15.2	–	–	–	–	–
Fc1ccc(/C=N/NC(=S)Nc2cccnc2)cc1	–	–	21.4	–	–	–	–	–
COc1ccc(CC2(CO)CCN(Cc3cnn(-c4ccc(F)cc4)c3)CC2)cc1	–	–	16.6	–	–	–	–	1.5
CNc1ncnc2c1ncn2[C@@H]1O[C@H](CO)[C@@H](O)[C@H]1O	–	–	77	–	·	–	17	–
CCc1ccc(C(=O)NNC(=O)c2ccc(=O)n(C)n2)cc1	–	–	–	–	–	–	·	·
CCCn1c(SCc2ccc(Cl)cc2)nc2c1c(=O)[nH]c(=O)n2C	–	–	14	–	–	–	32	1.3
COc1ccc(CC2(CO)CCN(Cc3ccc(NC(C)=O)cc3)CC2)cc1	–	–	–	–	–	–	·	·
O=C(c1cc2nc(-c3ccco3)cc(C(F)(F)F)n2n1)N1CCCCCC1	–	–	–	–	–	–	·	·
COc1ccc(-n2c(-c3ccc(Cl)cc3)c[n+]3c2CCCCC3)cc1	–	–	–	–	–	–	·	·
SMILES	NR2E3 ag-1	NR2E3 ag-2	GalR3 antag	697 NFkB inh	JMJD2C inh	Jurkat NFkB inh	GalR3 antag conf	HEK-CNG parental
COc1ccc(-n2c(SCc3ccc([N+](=O)[O-])cc3)nnc2-c2ccc(C)cc2)cc1	–	–	49.8	–	–	–	–	–
CCN(CC)C(=O)OCCc1cc2ccccc2c(=O)o1	–	–	·	–	–	–	–	–
CSc1ncccc1C(=O)NCC(c1cccs1)N1CCOCC1 (configuration not stated)	–	–	16	–	–	–	–	–
Cn1c(=O)c(C(=O)Nc2ccccc2S(N)(=O)=O)c(O)c2ccccc21	–	–	–	–	–	–	·	·
COc1ccc(CNc2ncnc3cc(Cl)ccc23)cc1	–	–	–	–	–	–	·	·
CCC(NC(=O)c1ccccc1NC(=O)C(C)(C)C)C(=O)N1CCCC1 (configuration not stated)	–	–	15	–	–	–	–	–
CCN1C(=O)N2C[C@H]3CON(C)[C@H]3C[C@H]2c2ccccc21	–	·	–	·	·	·	·	·
CCN(CC)S(=O)(=O)c1ccc(NC(=O)COC(=O)CCc2cc(OC)c(OC)c(OC)c2)cc1	–	–	–	–	–	–	·	·
CCN(Cc1ccccc1)c1ccc(/C=N/NC(=O)c2cccc(S(=O)(=O)N3CCOCC3)c2)cc1	–	–	24	–	–	–	89	–
COc1ccc(C(=O)c2ccc3oc(-c4ccc(OC)cc4)c(-c4ccc(O)cc4)c3c2)cc1	–	·	12.7	–	–	–	–	–
CN(C)S(=O)(=O)N1CCC(Oc2ccc(C(=O)NC3Cc4ccccc4C3)cc2)CC1	–	–	30.2	–	–	–	99.3	–
O=C(CCn1c(=S)[nH]c2cc3c(cc2c1=O)OCO3)NCc1cccc(Cl)c1	–	–	–	–	–	–	·	·
O=C(/C=C\Nc1ccc2c(c1)OCO2)c1cccs1	–	–	–	–	–	–	·	·
CC(C)C(=O)NCCc1nc(-c2ccccc2)no1	–	–	·	–	–	–	–	–
COc1ccc(NC(=O)C(=O)NCCCn2ccnc2)cc1	–	–	–	–	–	–	·	·
Cn1c(CN2CCCCC2)nc2cc(NC(=O)c3ccc(Cl)cc3)ccc21	–	–	80.9	–	–	–	48.1	–
c1cncc(Oc2ccc(NCCc3c[nH]c4ccccc34)cc2)c1	·	·	–	·	·	·	·	·
